Measured values from different studies.
Protocols differ between the studies behind these lines. pEC50, pIC50: −log10 of the molar value.
Cell line: WI-38
Read-out: cell growth or viability

Structure (SMILES) | method | time | measurement | result
CN(C)CCCOc1cc(NC(=O)c2cc(Cl)cc(C(=O)Nc3cc(OCCCN(C)C)c4ccccc4n3)n2)nc2ccccc12 | ATP luminescence | 72 h | pIC50 | 5.44
COc1cc(Nc2nc(C#N)cc3c(-c4ccccc4)n[nH]c23)cc(OC)c1OC | MTS | 48 h | pIC50 | < 5.00
Cc1cccc(-n2ncc(Br)c(Br)c2=O)c1 | resazurin | 96 h | pIC50 | 5.58
N#Cc1cc2c(-c3ccccc3)n[nH]c2c(Nc2ccccc2)n1 | MTS | 48 h | pIC50 | < 5.00
CS(=O)(=O)CCNCc1ccc(-c2ccc3ncnc(Nc4ccc(OCc5cccc(F)c5)c(Cl)c4)c3c2)o1 | MTT | 72 h | pEC50 | 4.49
CN(C)CCCOc1cc(NC(=O)c2cccc(C(=O)Nc3cc(OCCCN(C)C)c4ccccc4n3)n2)nc2ccccc12 | ATP luminescence | 72 h | pIC50 | 5.68
C=C(c1ccc(C(=O)O)cc1)c1cc2c(cc1C)C(C)(C)CCC2(C)C | MTT | 72 h | pEC50 | 4.12
c1ccc(CNCc2cc3c(-c4ccccc4)n[nH]c3c(Nc3ccccc3)n2)cc1 | MTS | 48 h | pIC50 | 5.09
Cc1nc(Nc2ncc(C(=O)Nc3c(C)cccc3Cl)s2)cc(N2CCN(CCO)CC2)n1 | MTT | 72 h | pEC50 | 6.15
C#CCOc1cc(C(=O)Nc2cc(OCCN)c3ccccc3n2)nc(C(=O)Nc2cc(OCCN)c3ccccc3n2)c1 | ATP luminescence | 72 h | pIC50 | 5.40
